Here are results for two compounds from paper PMC3985699 (Journal of the American Chemical Society, 2014).

For one data set, the system named is S. aureus ATCC 29213. In words: MIC by microdilution. The class given is cell-based. The following applies: Staphylococcus aureus, ATCC29213. The essentials: (§1)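 S. aureus was tested by CLSI broth microdilution in cation-adjusted Mueller Hinton II broth, final inoculum 5 × 10⁵ CFU/mL, 35 °C, read after 16–20 or 20–24 h; oxacillin was tested with 2% NaCl. MIC was the lowest concentration without visible growth, in triplicate. For ATCC 29213, inocula of 5 × 10⁶ and 5 × 10⁷ CFU/mL were also tested.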

The test system of the next data set is S. aureus ATCC 27660. The data set can be described thus: MIC by microdilution. The class given is cell-based. The note with it: Staphylococcus aureus, ATCC27660. The essentials:
as §1

In the next data set the test system is S. aureus NRS100 (COL). In words: MIC by microdilution. The class given is cell-based. The note with it: Staphylococcus aureus. The essentials: as §1
For a further data set, the system named is S. aureus NRS119. In words: MIC by microdilution. It is filed as cell-based. The note with it: Staphylococcus aureus. The essentials:
as §1

A further data set relates to S. aureus NRS120. The data set can be described thus: MIC by microdilution. The class given is cell-based. The following applies: Staphylococcus aureus. The essentials: as §1
The subject of a further data set is S. aureus VRS1. In words: MIC by microdilution. The class given is cell-based. The following applies: Staphylococcus aureus, MRSA. The essentials:
as §1

The next data set has as its system S. aureus VRS2. The data set can be described thus: MIC by microdilution. The following applies: Staphylococcus aureus, MRSA. The class given is cell-based. Put shortly: as §1
Another data set concerns S. epidermis ATCC 35547. The data set can be described thus: MIC by microdilution. The class given is cell-based. Put shortly: (§2)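 CLSI broth microdilution in cation-adjusted Mueller Hinton II broth, final inoculum 5 × 10⁵ CFU/mL. Plates incubated at 35 °C and read after 16–20 or 20–24 h depending on species. MIC taken as the lowest concentration with no visible growth. All determinations in triplicate.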

For data set [1], the system named is S. hemolyticus ATCC 29970. In words: MIC by microdilution. The class given is cell-based. The note with it: Streptococcus pyogenes, ATCC29970.
The next data set concerns S. oralis ATCC 9811. The data set can be described thus: MIC by microdilution. The note with it: Streptococcus oralis, ATCC9811. It is filed as cell-based. The essentials:
(§3)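 Streptococcal MICs came from CLSI broth microdilution in cation-adjusted Mueller Hinton II broth with 5% lysed horse blood. Final inoculum 5 × 10⁵ CFU/mL, incubation at 35 °C, read after 16–20 or 20–24 h depending on species. MIC was the lowest concentration without visible growth, determined in triplicate.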

A further data set concerns S. pyogenes ATCC 49399. In words: MIC by microdilution. It is filed as cell-based. The note with it: Streptococcus pyogenes, ATCC49399. The essentials: as §3
In another data set the test system is E. faecalis ATCC 29212. The data set can be described thus: MIC by microdilution. The class given is cell-based. The following applies: Enterococcus faecalis, ATCC29212. The essentials:
as §2

A further data set concerns E. faecalis 201 (Van S). In words: MIC by microdilution. It is filed as cell-based. The note with it: Enterococcus faecalis. The essentials: as §2
For data set [2], the system named is E. faecium 119–39A (Van S). The data set can be described thus: MIC by microdilution. It is filed as cell-based. The following applies: Enterococcus faecium. The essentials: as §2
In a further data set the test system is E. faecium 106 (Van R). In words: MIC by microdilution. The class given is cell-based. The note with it: Enterococcus faecium. Put shortly:
as §2

The next data set deals with E. faecium NCTC 7171. The data set can be described thus: MIC by microdilution. It is filed as cell-based. The note with it: Enterococcus faecium, NCTC7171. Put shortly: as §2
A short description of the next data set: Hemolysis assay. The class given is cell-based, horse. The note with it: horse, washed red blood cells from horse whole blood.
The next data set can be described thus: Pharmacokinetics in mice. It is filed as in vivo. The essentials: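 Female ICR mice received a single 50 mg/kg dose, either iv in 10% DMSO/25% Tween-80/65% water or po by gavage (n = 3 per time point). Terminal blood was taken at 2 min–24 h after iv and 0.5–48 h after po, then centrifuged for plasma. Plasma was precipitated with acetonitrile containing internal standard and analysed by C18 UPLC-ESI(+)-MRM against calibration curves in blank mouse plasma.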

Data set [3] has as its system S. aureus ATCC 27660 (MRSA). The data set can be described thus: Mouse peritonitis infection model. The class given is in vivo, Staphylococcus aureus. The note with it: mice, antibiotic 3 vs 4. The essentials:
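Female ICR mice (6–8 weeks, 17–20 g) were infected intraperitoneally with 0.5 mL MRSA ATCC 27660 at 5 × 10⁷ CFU/mL in 5% mucin. The inoculum was grown in brain heart infusion and adjusted to OD540 0.5. A single oral gavage dose was given 1 h post-infection (n = 6/group), with linezolid 10 mg/kg as positive control. Survival was monitored over 2 days.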

For data set [4], the system named is peptidoglycan synthesis of S. aureus. In words: Macromolecular synthesis assay, D-[2,3-3H]-alanine incorporation. It is filed as cell-based, Staphylococcus aureus. The following applies: S. aureus ATCC 29213, logarithmic phase; 0.25 and 0.5 μg/mL. The essentials:
(§4)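 Mid-exponential S. aureus ATCC 29213 in brain heart infusion was labelled with 1 μCi/mL ³H-precursor for 10 min at 37 °C before test compound addition (0.25, 0.5 μg/mL). Controls: ciprofloxacin (thymidine), rifampicin (uridine), tetracycline (leucine), fosfomycin (alanine). Samples every 20 min up to 2 h, precipitated in 20% cold TCA, filtered, scintillation-counted. Triplicates, repeated at least twice; % inhibition versus control.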

For data set [5], the system named is RNA synthesis (transcription) of S. aureus. The data set can be described thus: Macromolecular synthesis assay, [5-3H]-uridine incorporation. The following applies: S. aureus ATCC 29213, logarithmic phase; 0.25 and 0.5 μg/mL. It is filed as cell-based, Staphylococcus aureus. Put shortly: as §4
Data set [6] relates to protein synthesis (translation) of S. aureus. The data set can be described thus: Macromolecular synthesis assay, L-[4,5-3H]-leucine incorporation. It is filed as cell-based, Staphylococcus aureus. The note with it: S. aureus ATCC 29213, logarithmic phase; 0.25 and 0.5 μg/mL. Put shortly: as §4
Data set [7] concerns DNA synthesis (replication) of S. aureus. In words: Macromolecular synthesis assay, [methyl-3H]-thymidine incorporation. It is filed as cell-based, Staphylococcus aureus. The following applies: S. aureus ATCC 29213, logarithmic phase; 0.25 and 0.5 μg/mL. Put shortly: as §4
Data set [8] deals with T7 polymerase transcription of the dacB gene encoding E. coli PBP4. In words: In vitro transcription assay. It is filed as biochemical. The note with it: 0.5, 5, 50 and 160 μg/mL, 2 h at 37 °C. The essentials:
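Template was pET24a carrying E. coli K12 dacB without the 90-bp signal-peptide region, linearized with XhoI, 2 μL at 0.5 μg/μL per reaction. Run with a T7 transcription kit, test compound or negative control, then iced. DNaseI (37 °C, 15 min) and EDTA with 65 °C for 10 min followed. Transcripts diluted 30-fold and run on a 1% denaturing formaldehyde gel in MOPS pH 7.0.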

Data set [9] has as its system E. coli S30 extract coupled transcription and translation system. The data set can be described thus: In vitro transcription/translation assay. It is filed as biochemical. The note with it: concentrations of up to 160 μg/mL (80-fold above the MIC). The essentials:
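The coupled system used the E. coli S30 extract (circular DNA) with a pUC19 lacZ template. Test compound was added at 0.5, 5, 50 and 160 μg/mL alongside a negative control. Reactions ran 2 h at 37 °C and were stopped on ice for 5 min. β-Galactosidase was quantified by o-nitrophenyl-β-D-galactoside hydrolysis, read at 420 nm against a standard curve.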

For data set [10], the target named is purified recombinant PBP2a (Staphylococcus aureus, UniProt P07944). In words: Continuous spectrophotometric PBP2a inhibition assay with nitrocefin. The class given is biochemical, MRSA.
For a further data set, the system named is S. aureus. The data set can be described thus: Initial antibacterial screen of in silico hits. It is filed as cell-based, Staphylococcus aureus. The following applies: initial screening of in silico hits.
A further data set deals with E. faecium. In words: Initial antibacterial screen of in silico hits. It is filed as cell-based, Enterococcus faecium. The following applies: initial screening of in silico hits.
[11] abbreviates: ICR, mouse, plasma, iv, 50 mg/kg.
Where [12] appears, read: female, ICR, mouse, plasma, po, 50 mg/kg.

Converted amounts (≈) assume the structure as drawn.

purified recombinant PBP2a, sequence (P07944 whole entry): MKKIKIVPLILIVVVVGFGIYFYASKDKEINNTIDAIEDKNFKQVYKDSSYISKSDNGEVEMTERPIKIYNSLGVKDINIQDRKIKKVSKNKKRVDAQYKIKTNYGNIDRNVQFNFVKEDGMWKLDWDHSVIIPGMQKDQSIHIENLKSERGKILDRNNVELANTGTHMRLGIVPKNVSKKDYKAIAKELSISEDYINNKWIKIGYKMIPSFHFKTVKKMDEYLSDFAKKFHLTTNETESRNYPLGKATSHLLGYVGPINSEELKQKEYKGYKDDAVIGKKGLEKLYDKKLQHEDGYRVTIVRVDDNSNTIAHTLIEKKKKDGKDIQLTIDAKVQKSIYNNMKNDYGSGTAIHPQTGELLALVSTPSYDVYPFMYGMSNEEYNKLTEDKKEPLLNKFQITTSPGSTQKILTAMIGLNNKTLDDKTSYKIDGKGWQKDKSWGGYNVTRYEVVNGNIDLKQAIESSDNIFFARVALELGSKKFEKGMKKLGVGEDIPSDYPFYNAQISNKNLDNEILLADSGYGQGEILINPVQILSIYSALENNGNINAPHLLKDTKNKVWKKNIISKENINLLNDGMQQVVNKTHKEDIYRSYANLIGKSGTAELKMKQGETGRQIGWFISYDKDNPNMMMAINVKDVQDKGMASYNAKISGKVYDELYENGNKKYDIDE

For the compound `Oc1ccc(-c2nc(-c3ccc(Oc4ccc(C(F)(F)F)cc4)cc3)no2)cc1` [Compound 3, 4-(3-(4-(4-(Trifluoromethyl)phenoxy)phenyl)-1,2,4-oxadiazol-5-yl)phenol], the MIC in the data set with S. aureus ATCC 29213, in the data set on S. aureus ATCC 27660, against S. aureus NRS100 (COL), in the data set with S. aureus NRS119, against S. aureus NRS120 and in the data set on S. aureus VRS1 was 2 µg/mL (≈ 5.02 µM) each time. The MIC with S. aureus VRS2 is 2 µg/mL (≈ 5.02 µM); against S. epidermis ATCC 35547, 2 µg/mL (≈ 5.02 µM); in [1] it was 2 µg/mL (≈ 5.02 µM); against S. oralis ATCC 9811 it was 32 µg/mL (≈ 80.3 µM); with S. pyogenes ATCC 49399 it was greater than 32 µg/mL; in the data set on E. faecalis ATCC 29212, 2 µg/mL (≈ 5.02 µM). Besides, the MIC is 2 µg/mL (≈ 5.02 µM) in the data set with E. faecalis 201 (Van S), 1 µg/mL (≈ 2.51 µM) in [2], 2 µg/mL (≈ 5.02 µM) with E. faecium 106 (Van R) and 2 µg/mL (≈ 5.02 µM) in the data set on E. faecium NCTC 7171. This compound also registered a hemolysis at 1 h, 64 μg/mL in “Hemolysis assay” of 3%. The AUC(0-inf) in “Pharmacokinetics in mice” (setting [11]) is 44200 ng·h/mL; in the data set “Pharmacokinetics in mice” (setting [12]) it was 43700 ng·h/mL. Also, in the data set “Pharmacokinetics in mice” (setting [11]), the Vd came to 0.37 L/kg. Moreover, the maximum concentration (Cmax) in the data set “Pharmacokinetics in mice” (setting [12]) stood at 2500 ng/mL. Moreover, the Tmax in the data set “Pharmacokinetics in mice” (setting [12]) stood at 2 h. Also, the “higher systemic exposure relative to comparator compound” value in the data set “Pharmacokinetics in mice” (mice, 50 mg/kg iv, compound 3 vs compound 2, compound 4 vs compound 3) is 2 fold. Also, in “Pharmacokinetics in mice” (mice, single 50 mg/kg iv), the “volume of distribution (in words)” value is reported as “moderate volume of distribution”. Further, the “efficacy following po dosing (comparison)” value in data set [3] is reported as “superior efficacy”. Moreover, the “inhibition of peptidoglycan synthesis” value in data set [4] is given as “inhibited peptidoglycan synthesis”. Further, the inhibition of transcription result in [5] was “did not inhibit”. Moreover, the inhibition of translation result in data set [6] is on record as “did not inhibit”. Moreover, the “inhibition of replication (DNA synthesis)” value in [7] is listed as “did not inhibit”. In addition, in data set [8], the “effect on dacB mRNA band intensities” value is “no effect”. The “effect on β-galactosidase formation” value in data set [9] was “no effect”. Besides, the IC50 in data set [10] is 20.1 µM.
Regarding `Fc1ccc(-c2nc(-c3ccc(Oc4ccc(C(F)(F)F)cc4)cc3)no2)cc1` [Compound 1, 5-(4-Fluorophenyl)-3-(4-(4-(trifluoromethyl)phenoxy)phenyl)-1,2,4-oxadiazole], the “MIC (in words)” value in the data set with S. aureus and in the data set on E. faecium was “poor but reproducible MIC” each time.
